Results reported in ChEMBL document CHEMBL1177766, “2-Substituted N-aryl piperazines as novel triple reuptake inhibitors for the treatment of depression” (Bioorg Med Chem Lett, 2010).

Assay: Clearance in human liver microsomes assessed per mg of protein by LC/MS analysis
Type: ADME, Microsome
Method in brief: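 Human liver microsomes at 0.5 mg/mL protein. Reaction started with NADPH, run at 37 °C without shaking. Aliquots taken at 0.1, 10, 20 and 30 min for LC/MS analysis. Clearance expressed in µL/min/mg.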

Question: For `Fc1cc(N2CCNCC2Cc2ccccc2)cc2cc[nH]c12` (stereo not drawn), which microsomal CLint is on record?
Answer: 16.8 µL/min/mg

Question: For `c1ccc(CC2CNCCN2c2ccc3[nH]ccc3c2)cc1` (stereo not drawn), which microsomal CLint is on record?
Answer: 43.3 µL/min/mg

Question: For `c1ccc(CC2CNCCN2c2ccc3[nH]ncc3c2)cc1` (stereo not drawn), which microsomal CLint is on record?
Answer: 3.8 µL/min/mg
